Experimental data from ChEMBL document CHEMBL4414577, “Discovery of Pyrrolo[2,3-b]pyridine (1,7-Dideazapurine) Nucleoside Analogues as Anti-Trypanosoma cruzi Agents” (J Med Chem, 2019).
The source made the active and inactive calls. No cut-off for these calls is given here.

Key:
[1] = Drug metabolism in rat liver microsomes assessed as UGT-mediated metabolism by measuring compound remaining at 5 uM measured immediately in presence of UDPGA by UPLC-MS analysis; type: ADME; conditions: read-out: Stability
Summary of the method: (§1)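 Compound incubated with male mouse, rat, dog or pooled human S9 fractions, with NADPH (phase I) or […], sampled at 0, 15, 30 and 60 min. Read-out is percent parent remaining. Two independent experiments of two biological replicates; diclofenac and fluconazole used as assay controls.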

[2] = Drug metabolism in dog liver microsomes assessed as CYP450-mediated metabolism by measuring parent compound remaining at 5 uM incubated for 15 mins in presence of NADPH by UPLC-MS analysis; type: ADME, Canis lupus familiaris; conditions: read-out: Stability; summary of the method: as §1
[3] = system: Trypanosoma cruzi; experiment: (§2) In vivo antitrypanosomal activity against Trypanosoma cruzi Y trypomastigotes infected in Swiss mouse assessed as reduction in parasitemia at 25 mg/kg, po administered twice daily via gavage for 5 days starting from 5 days post-infection and measured up to 30 days post-infection by light microscopic method relative to control; type: functional; set-up: scale not given: the % may be the effect or the level left
Summary of the method: (§3)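 Male Swiss Webster mice (18-20 g, six per group) were infected i.p. with 10⁴ Y-strain bloodstream trypomastigotes. Treatment began at 5 dpi, only in mice with detectable parasitemia. Dosing was 25 mg/kg b.i.d. by oral gavage for 5 days, using a 2.0 mg/mL formulation in 10% EtOH, 0.1 M citrate pH 3.02. Parasites in 5 μL tail-vein blood were counted microscopically up to 30 dpi, against vehicle-treated infected mice.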

[4] = Drug metabolism in mouse liver microsomes assessed as UGT-mediated metabolism by measuring compound remaining at 5 uM incubated for 15 mins in presence of UDPGA by UPLC-MS analysis; type: ADME; conditions: read-out: Stability; summary of the method: as §1
[5] = Drug metabolism in mouse liver microsomes assessed as CYP450-mediated metabolism by measuring parent compound remaining at 5 uM incubated for 60 mins in presence of NADPH by UPLC-MS analysis; type: ADME; conditions: read-out: Stability
[6] = system: Trypanosoma cruzi; experiment: In vivo antitrypanosomal activity against Trypanosoma cruzi Y trypomastigotes infected in Swiss mouse assessed as mouse survival at 25 mg/kg, po administered twice daily for 5 days with 2 days interval for 3 cycles and measured […]; type: functional, organism-based
Summary of the method: (§4)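 Male Swiss Webster mice infected i.p. with 10⁴ Y-strain bloodstream trypomastigotes; six per group. Oral gavage from 5 dpi for 15 days (three 5-day rounds, 2 days off): test compound 25 mg/kg b.i.d., benznidazole 100 mg/kg s.i.d. Parasites counted in 5 μL tail blood to 30 dpi; mortality followed to 53 dpi.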

[7] = Drug metabolism in dog liver microsomes assessed as UGT-mediated metabolism by measuring compound remaining at 5 uM incubated for 30 mins in presence of UDPGA by UPLC-MS analysis; type: ADME, Canis lupus familiaris; conditions: read-out: Stability; summary of the method: as §1
[8] = system: Trypanosoma cruzi; experiment: In vivo antitrypanosomal activity against Trypanosoma cruzi Y trypomastigotes infected in Swiss mouse assessed as reduction in parasitemia at 25 mg/kg, po administered twice daily via gavage for 5 days starting from 5 days post-infection in presence of cyclophosphamide by light microscopic method; type: functional, organism-based
Summary of the method: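 Infected mice were dosed orally at 25 mg/kg b.i.d. from 5 dpi, either for 5 days or for 15 days (3 × 5 days, 2 days apart). Mice with negative parasitemia up to 30 days post-treatment then received cyclophosphamide i.p. at 50 mg/kg/day. This was given in three cycles of 4 days, each followed by 3 drug-free days. Tail-vein blood parasitemia was then read by light microscopy.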

[9] = Toxicity in Swiss Webster mouse infected with Trypanosoma cruzi Y trypomastigotes assessed as appearance of clinical symptoms at 25 mg/kg, po administered twice daily via gavage for 5 days starting from 5 days post-infection and measured daily up to 40 days post-infection; type: organism-based; conditions: in vivo
Summary of the method: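 Male Swiss Webster mice were infected i.p. with 10⁴ Y-strain trypomastigotes and treated by oral gavage for 5 days from 5 dpi. Regimens were 25 mg/kg b.i.d. (10% EtOH/citrate vehicle) or benznidazole 100 mg/kg s.i.d. Body weight and visual clinical signs were monitored, with daily mortality checks up to 40 dpi. There were six mice per group.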

[10] = Drug metabolism in rat liver microsomes assessed as CYP450-mediated metabolism by measuring parent compound remaining at 5 uM incubated for 15 mins in presence of NADPH by UPLC-MS analysis; type: ADME; conditions: read-out: Stability; summary of the method: as §1
[11] = system: Trypanosoma cruzi; experiment: as §2, with “8” for “up to 30”; type: functional; set-up: scale not given: the % may be the effect or the level left; summary of the method: as §3
[12] = molecular target: T1, UDP-glucuronosyltransferases (UGTs) (Homo sapiens, UniProt O60656+O75310+O75795+P06133+P0DTE4+P0DTE5+P16662+P19224+P22309+P22310+P35503+P35504+P36537+P54855+Q6UWM9+Q9BY64+Q9HAW7+Q9HAW8+Q9HAW9); experiment: Drug metabolism in human liver S9 fraction assessed as UGT-mediated metabolism by measuring compound remaining at 5 uM incubated for 30 mins in presence of UDPGA by UPLC-MS analysis; type: ADME, subcellular; conditions: read-out: Stability; summary of the method: as §1
[13] = molecular target: T1, UDP-glucuronosyltransferases (UGTs); experiment: Drug metabolism in human liver S9 fraction assessed as UGT-mediated metabolism by measuring compound remaining at 5 uM incubated for 60 mins in presence of UDPGA by UPLC-MS analysis; type: ADME, subcellular; conditions: read-out: Stability; summary of the method: as §1
[14] = Drug metabolism in rat liver microsomes assessed as UGT-mediated metabolism by measuring compound remaining at 5 uM incubated for 30 mins in presence of UDPGA by UPLC-MS analysis; type: ADME; conditions: read-out: Stability; summary of the method: as §1
[15] = system: Trypanosoma cruzi; experiment: Antitrypanosomal activity against Trypanosoma cruzi Y amastigotes infected in Swiss mouse primary cardiac cells incubated for 168 hrs with media replenishment for every 48 hrs followed by compound washout and measured after 168 hrs by light microscopic method; type: functional, organism-based
Summary of the method: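 Cardiac cells plated 24 h, then infected 24 h at 37 °C with Y-strain bloodstream trypomastigotes (parasite:host 10:1) and washed. Serial dilutions (up to 5 µM) for 168 h at 37 °C, drug medium renewed every 48 h. PBS rinse, 168 h drug-free. Giemsa-stained; infected cells and parasites per cell scored in 200 cells. EC50 from infection-index inhibition; two experiments, duplicate.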

[16] = Drug metabolism in rat liver microsomes assessed as CYP450-mediated metabolism by measuring parent compound remaining at 5 uM measured immediately in presence of NADPH by UPLC-MS analysis; type: ADME; conditions: read-out: Stability; summary of the method: as §1
[17] = Drug metabolism in mouse liver microsomes assessed as UGT-mediated metabolism by measuring compound remaining at 5 uM measured immediately in presence of UDPGA by UPLC-MS analysis; type: ADME; conditions: read-out: Stability; summary of the method: as §1
[18] = Drug metabolism in mouse liver microsomes assessed as UGT-mediated metabolism by measuring compound remaining at 5 uM incubated for 60 mins in presence of UDPGA by UPLC-MS analysis; type: ADME; conditions: read-out: Stability; summary of the method: as §1
[19] = Drug metabolism in dog liver microsomes assessed as CYP450-mediated metabolism by measuring parent compound remaining at 5 uM incubated for 30 mins in presence of NADPH by UPLC-MS analysis; type: ADME, Canis lupus familiaris; conditions: read-out: Stability; summary of the method: as §1
[20] = system: L929; experiment: Cytotoxicity against mouse L929 cells assessed as reduction in cell viability; type: cell-based
[21] = system: Trypanosoma cruzi; experiment: In vivo antitrypanosomal activity against Trypanosoma cruzi Y trypomastigotes infected in Swiss mouse assessed as reduction in parasitemia at 25 mg/kg, po administered twice daily for 5 days with 2 days interval for 3 cycles and measured 9 days post-infection by light microscopy relative to control; type: functional; set-up: scale not given: the % may be the effect or the level left; summary of the method: as §4
[22] = Drug metabolism in dog liver microsomes assessed as UGT-mediated metabolism by measuring compound remaining at 5 uM incubated for 60 mins in presence of UDPGA by UPLC-MS analysis; type: ADME, Canis lupus familiaris; conditions: read-out: Stability; summary of the method: as §1

remaining at 0 min, 5 µM [1]: 100%
remaining at 0.25 h, 5 µM [2]: 97%
remaining at 0.25 h, 5 µM [4]: 102%
remaining at 1 h, 5 µM [5]: 94%
remaining at 0.5 h, 5 µM [7]: 94%
remaining at 0.25 h, 5 µM [10]: 88%
remaining at 0.5 h, 5 µM [12]: 99%
remaining at 1 h, 5 µM [13]: 100%
remaining at 0.5 h, 5 µM [14]: 94%
EC50 [15]: > 5 µM
remaining at 0 min, 5 µM [16]: 100%
remaining at 0 min, 5 µM [17]: 100%
remaining at 1 h, 5 µM [18]: 101%
remaining at 0.5 h, 5 µM [19]: 96%
remaining at 1 h, 5 µM [22]: 84%
Compound: Nc1ccnc2c1c(I)cn2[C@@H]1O[C@H](CO)[C@@H](O)[C@H]1O
Activity [3]: 100%
Activity [6]: inactive
Activity [8]: inactive
Activity [9]: Non-Toxic
Activity [11]: 95%
EC50 [20]: > 200 µM
Activity [21]: 100%
